Measured values: ChEMBL document CHEMBL1125300, “Synthesis and biological activity of trans(+-)-N-methyl-2-(3-pyridyl)-2-tetrahydrothiopyrancarbothioamide 1-oxide (RP 49356) and analogues: a new class of potassium channel opener” (1992)

Assays:
Rattus norvegicus [1] = organism: Rattus norvegicus; test: In vitro inhibitory concentration producing 90% reduction in maximum contraction produced by KCl (20 mmol) in isolated aorta of rat.; assay type: functional
Summary of the method: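 Isolated aortic tissue recorded isometrically via force-displacement transducers; equilibrated 90 min at 2 g resting tension, contracted with 20 mmol KCl, then cumulative concentration-response relaxation, each concentration added once the prior maximal effect developed. Glibenclamide 5 μM tested for reversal of relaxation. Drugs dissolved in DMSO. Mean EC90 ± SEM, number of experiments given.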

Rattus norvegicus [2] = test: The compound was evaluated for hypotensive activity in anaesthetized Sprague Dawley rats on intravenous administration; assay type: functional
Summary of the method: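 Male Sprague Dawley rats (280–350 g), pentobarbitone 60 mg/kg ip, ventilated; carotid blood pressure recorded. 15-min iv infusion via jugular vein, one per rat, vehicle PEG 200 with 0.01 N HCl diluted 1:10 in saline. Max MBP change over ≥30 min; two or more doses in 3–4 rats; dose giving 30 mmHg fall by linear regression vs log dose.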

Question: Which IC90 (Rattus norvegicus [1]; Rattus norvegicus, Aorta) does the source give for `CC(C)/N=C(\S)[C@]1(c2cccnc2)CCCC[S+]1[O-]` (some centres not stated) here?
Answer: Its IC90 is 10 µM.

Question: With `CNC(=S)[C@]1(c2cccnc2)CCCC[S@+]1[O-]` as the compound, how does the IC90 (Rattus norvegicus [1]; Rattus norvegicus, Aorta) read?
Answer: The IC90 was greater than 30 µM.

Question: What does the source list for `C/N=C(\S)[C@]1(c2cnc3ccccc3c2)CCCC[S+]1[O-]` (some centres not stated)?
Answer: ED30 (Rattus norvegicus [2]): 0.04 mg/kg; IC90 (Rattus norvegicus [1]; Rattus norvegicus, Aorta): 0.06 µM

Question: How did the IC90 (Rattus norvegicus [1]; Rattus norvegicus, Aorta) turn out when `C/N=C(\S)[C@]1(c2ccccn2)CCCC[S+]1[O-]` (some centres not stated) was run?
Answer: Its IC90 is greater than 30 µM.

Question: How did the IC90 (Rattus norvegicus [1]; Rattus norvegicus, Aorta) turn out when `N/N=C(\S)[C@]1(c2cccnc2)CCCC[S+]1[O-]` (some centres not stated) was run?
Answer: Its IC90 is greater than 30 µM.

Question: How did the IC90 (Rattus norvegicus [1]) turn out when `C/N=C(/S)[C@]1(c2cccnc2)CCCC[S@@+]1[O-]` (stereo in doubt; 8b) [APRIKALIM] was run?
Answer: Its IC90 is 0.4 µM.

Question: For `[O-][S+]1CCCC[C@]1(CO)c1cccnc1` (some centres not stated), which IC90 (Rattus norvegicus [1]; Rattus norvegicus, Aorta) is on record?
Answer: Its IC90 is greater than 30 µM.

Question: `CNC(=O)[C@]1(c2cccnc2)CCCC[S+]1[O-]` (some centres not stated) was tested. Which IC90 (Rattus norvegicus [1]; Rattus norvegicus, Aorta) did it give?
Answer: Its IC90 is greater than 30 µM.

Question: Which IC90 (Rattus norvegicus [1]) does the source give for `C/N=C(/S)[C@]1(c2cccnc2)CCCC[S@@+]1[O-]` (stereo in doubt; 8c) [APRIKALIM] here?
Answer: Its IC90 is greater than 30 µM.

Question: `C/N=C(\SC)[C@]1(c2cccnc2)CCCC[S+]1[O-]` (some centres not stated) was tested. Which IC90 (Rattus norvegicus [1]; Rattus norvegicus, Aorta) did it give?
Answer: Its IC90 is greater than 30 µM.

Question: `C/N=C(\S)[C@]1(c2cccnc2)OCCCS1` was tested. Which IC90 (Rattus norvegicus [1]; Rattus norvegicus, Aorta) did it give?
Answer: The IC90 was greater than 30 µM.

Question: For `COC(=N)[C@]1(c2cccnc2)CCCC[S+]1[O-]` (some centres not stated), which IC90 (Rattus norvegicus [1]; Rattus norvegicus, Aorta) is on record?
Answer: The IC90 was greater than 30 µM.

Question: For `C/N=C(\S)[C@]1(c2nc3ccccc3s2)CCCC[S+]1[O-]` (some centres not stated), which IC90 (Rattus norvegicus [1]; Rattus norvegicus, Aorta) is on record?
Answer: The IC90 was 29 µM.

Question: `C/N=C(\S)[C@]1(c2cccc(C(F)(F)F)c2)CCCC[S+]1[O-]` (some centres not stated) was tested. Which IC90 (Rattus norvegicus [1]; Rattus norvegicus, Aorta) did it give?
Answer: Its IC90 is 0.8 µM.

Question: Which results are given for `CC1(C)Oc2ccc(C#N)cc2C(N2CCCC2=O)C1O` (configuration not stated) [CROMAKALIM]?
Answer: ED30 (Rattus norvegicus [2]): 0.06 mg/kg; IC90 (Rattus norvegicus [1]; Rattus norvegicus, Aorta): 0.2 µM

Question: Which ED30 (Rattus norvegicus [2]) does the source give for `C/N=C(\S)[C@]1(c2cccnc2)CCCCS1` here?
Answer: Its ED30 is 1.5 mg/kg.

Question: What about the IC90 (Rattus norvegicus [1]; Rattus norvegicus, Aorta) of the same compound?
Answer: Its IC90 is greater than 30 µM.

Question: With `CC/N=C(\S)[C@]1(c2cccnc2)CCCC[S+]1[O-]` (some centres not stated) as the compound, how does the ED30 (Rattus norvegicus [2]) read?
Answer: The ED30 was 0.15 mg/kg.

Question: What about the IC90 (Rattus norvegicus [1]; Rattus norvegicus, Aorta) of the same compound?
Answer: The IC90 was 0.3 µM.

Question: For `C/N=C(\S)[C@]1(c2ccc(Cl)nc2)CCCC[S+]1[O-]` (some centres not stated), which IC90 (Rattus norvegicus [1]; Rattus norvegicus, Aorta) is on record?
Answer: Its IC90 is 0.3 µM.

Question: How did the IC90 (Rattus norvegicus [1]; Rattus norvegicus, Aorta) turn out when `N#C[C@]1(c2cccnc2)CCCC[S+]1[O-]` (some centres not stated) was run?
Answer: The IC90 was greater than 30 µM.

Question: With `COC(=O)CC/N=C(\S)[C@]1(c2cccnc2)CCCC[S+]1[O-]` (some centres not stated) as the compound, how does the IC90 (Rattus norvegicus [1]; Rattus norvegicus, Aorta) read?
Answer: Its IC90 is greater than 30 µM.

Question: `C/N=C(\S)[C@]1(c2ccns2)CCCC[S+]1[O-]` (some centres not stated) was tested. Which IC90 (Rattus norvegicus [1]; Rattus norvegicus, Aorta) did it give?
Answer: Its IC90 is 7 µM.

Question: With `C/N=C(\S)[C@]1(c2ccncc2)CCCC[S+]1[O-]` (some centres not stated) as the compound, how does the IC90 (Rattus norvegicus [1]; Rattus norvegicus, Aorta) read?
Answer: The IC90 was 25 µM.

Question: With `CCC/N=C(\S)[C@]1(c2cccnc2)CCCC[S+]1[O-]` (some centres not stated) as the compound, how does the IC90 (Rattus norvegicus [1]; Rattus norvegicus, Aorta) read?
Answer: The IC90 was 0.6 µM.

Question: How did the IC90 (Rattus norvegicus [1]; Rattus norvegicus, Aorta) turn out when `[O-][S+]1CCCC[C@]1(CS)c1cccnc1` (some centres not stated) was run?
Answer: Its IC90 is greater than 30 µM.

Question: For `C/N=C(/S)[C@]1(c2cccnc2)CCCCS1(=O)=O`, which IC90 (Rattus norvegicus [1]; Rattus norvegicus, Aorta) is on record?
Answer: Its IC90 is greater than 30 µM.

Question: For `C/N=C(\S)[C@]1(c2ccccc2)CCCC[S+]1[O-]` (some centres not stated), which IC90 (Rattus norvegicus [1]; Rattus norvegicus, Aorta) is on record?
Answer: Its IC90 is 9.5 µM.

Question: `C/N=C(\S)[C@]1(c2cccnc2)CCCO1` was tested. Which IC90 (Rattus norvegicus [1]; Rattus norvegicus, Aorta) did it give?
Answer: Its IC90 is greater than 30 µM.

Question: `C/N=C(\S)C1(c2cccnc2)CCCCC1` was tested. Which IC90 (Rattus norvegicus [1]; Rattus norvegicus, Aorta) did it give?
Answer: Its IC90 is 3 µM.

Question: Which IC90 (Rattus norvegicus [1]; Rattus norvegicus, Aorta) does the source give for `C/N=C(\S)[C@]1(c2cccc(C(=O)O)c2)CCCC[S+]1[O-]` (some centres not stated) here?
Answer: The IC90 was greater than 30 µM.

Question: `C/N=C(/S)[C@]1(c2cccnc2)CCCC[S@@+]1[O-]` (stereo in doubt; 8a) [APRIKALIM] was tested. Which IC90 (Rattus norvegicus [1]) did it give?
Answer: Its IC90 is 0.7 µM.

Question: `C/N=C(\S)[C@]1(c2ccc3ccccc3c2)CCCC[S+]1[O-]` (some centres not stated) was tested. Which IC90 (Rattus norvegicus [1]; Rattus norvegicus, Aorta) did it give?
Answer: Its IC90 is 2 µM.

Question: For `O=C(O)CC/N=C(\S)[C@]1(c2cccnc2)CCCC[S+]1[O-]` (some centres not stated), which IC90 (Rattus norvegicus [1]; Rattus norvegicus, Aorta) is on record?
Answer: Its IC90 is greater than 30 µM.

Question: How did the ED30 (Rattus norvegicus [2]) turn out when `C/N=C(\S)[C@]1(c2cccc(C#N)c2)CCCC[S+]1[O-]` (some centres not stated) was run?
Answer: The ED30 was 0.63 mg/kg.

Question: What about the IC90 (Rattus norvegicus [1]; Rattus norvegicus, Aorta) of the same compound?
Answer: Its IC90 is 1.6 µM.

Question: `C/N=C(\S)[C@]1(c2cccnc2)CCCS1` was tested. Which IC90 (Rattus norvegicus [1]; Rattus norvegicus, Aorta) did it give?
Answer: The IC90 was greater than 30 µM.

Question: How did the IC90 (Rattus norvegicus [1]; Rattus norvegicus, Aorta) turn out when `C/N=C(\S)[C@]1(c2ccc(Cl)cc2)CCCC[S+]1[O-]` (some centres not stated) was run?
Answer: The IC90 was 2.8 µM.

Question: `CCCC/N=C(\S)[C@]1(c2cccnc2)CCCC[S+]1[O-]` (some centres not stated) was tested. Which ED30 (Rattus norvegicus [2]) did it give?
Answer: Its ED30 is 1.5 mg/kg.

Question: What about the IC90 (Rattus norvegicus [1]; Rattus norvegicus, Aorta) of the same compound?
Answer: Its IC90 is 8 µM.

Question: Which IC90 (Rattus norvegicus [1]; Rattus norvegicus, Aorta) does the source give for `[O-][S+]1CCCC[C@]1(/C(S)=N/c1ccccc1)c1cccnc1` (some centres not stated) here?
Answer: The IC90 was greater than 30 µM.

Question: `C/N=C(\S)[C@]1(c2cccc(F)c2)CCCC[S+]1[O-]` (some centres not stated) was tested. Which IC90 (Rattus norvegicus [1]; Rattus norvegicus, Aorta) did it give?
Answer: The IC90 was 7 µM.

Question: With `C/N=C(\S)[C@]1(c2cc(Cl)cc(Cl)c2)CCCC[S+]1[O-]` (some centres not stated) as the compound, how does the IC90 (Rattus norvegicus [1]; Rattus norvegicus, Aorta) read?
Answer: Its IC90 is 0.4 µM.

Question: How did the IC90 (Rattus norvegicus [1]; Rattus norvegicus, Aorta) turn out when `C/N=C(\S)[C@]1(c2cnc(-c3ccccc3)s2)CCCC[S+]1[O-]` (some centres not stated) was run?
Answer: Its IC90 is 4 µM.

Question: Which IC90 (Rattus norvegicus [1]; Rattus norvegicus, Aorta) does the source give for `C/N=C(\S)C1(c2cccnc2)SCCCS1` here?
Answer: The IC90 was greater than 30 µM.

Question: `C/N=C(\S)C1(c2cccnc2)CCCC1` was tested. Which IC90 (Rattus norvegicus [1]; Rattus norvegicus, Aorta) did it give?
Answer: Its IC90 is 30 µM.

Question: With `C/N=C(\S)[C@]1(c2cccc(C(N)=O)c2)CCCC[S+]1[O-]` (some centres not stated) as the compound, how does the IC90 (Rattus norvegicus [1]; Rattus norvegicus, Aorta) read?
Answer: Its IC90 is 12 µM.

Question: Which ED30 (Rattus norvegicus [2]) does the source give for `C/N=C(\S)[C@]1(c2ccc(Cl)c(Cl)c2)CCCC[S+]1[O-]` (some centres not stated) here?
Answer: The ED30 was 1.28 mg/kg.

Question: And the IC90 (Rattus norvegicus [1]; Rattus norvegicus, Aorta)?
Answer: Its IC90 is 0.3 µM.

Question: For `C/N=C(\S)[C@]1(c2ccc(-c3ccccc3)cc2)CCCC[S+]1[O-]` (some centres not stated), which IC90 (Rattus norvegicus [1]; Rattus norvegicus, Aorta) is on record?
Answer: The IC90 was 12 µM.
